From PubChem BioAssay
Shown are actives, neighbours in structure and some others; about 1.1% of the full set was active somewhere.
T cell HTS: modulators of CD8 T cell-vesicle binding, primary screen, mouse 2C CD8+ T cells, flow cytometry | 2C CD8+ T cell-vesicle binding; stronger effect = lower value | response (vesicle binding), % at 7 µM | hit rate 0.068% among 330,000 | AID 2052, 2009;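 active means response, share of CD8 T cells binding vesicles, and their 90th percentile fluorescence all below set limits, cut at about 80% in these data, passing the limit was not always enough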;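 further: values below 100% mean blocked vesicle binding to the CD8+ T cells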
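material = purified 2C TCR transgenic mouse naive CD8+ T cells | controls = Unloaded micro-vesicles (low), QL9 vesicles with 0.7% DMSO (high) | detection = cytometric PE anti-B7-1 and Alexa647 anti-CD8 signals after 1% paraformaldehyde fixation | incubation = binding step 1.5 h, 37 °C, antibody labelling 20 min, ice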
GRK2 aptamer HTS: compounds blocking aptamer binding on GRK2 – biochemical, human GRK2, bead flow cytometry, HTS, primary screen; Beta-adrenergic receptor kinase 1 (Homo sapiens), P25098; FAM-aptamer displacement from GRK2; inhibition of aptamer binding, % at 10 µM; hit rate 0.59% among 330,000; AID 488847, 2010;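 active means inhibition of aptamer binding above 40%, roughly 3 SD of noise, on plates passing a quality check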;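 further: median bead fluorescence of bound FAM aptamer so fluorescent compounds give negative values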
Target sequence (P25098 whole entry, looked up): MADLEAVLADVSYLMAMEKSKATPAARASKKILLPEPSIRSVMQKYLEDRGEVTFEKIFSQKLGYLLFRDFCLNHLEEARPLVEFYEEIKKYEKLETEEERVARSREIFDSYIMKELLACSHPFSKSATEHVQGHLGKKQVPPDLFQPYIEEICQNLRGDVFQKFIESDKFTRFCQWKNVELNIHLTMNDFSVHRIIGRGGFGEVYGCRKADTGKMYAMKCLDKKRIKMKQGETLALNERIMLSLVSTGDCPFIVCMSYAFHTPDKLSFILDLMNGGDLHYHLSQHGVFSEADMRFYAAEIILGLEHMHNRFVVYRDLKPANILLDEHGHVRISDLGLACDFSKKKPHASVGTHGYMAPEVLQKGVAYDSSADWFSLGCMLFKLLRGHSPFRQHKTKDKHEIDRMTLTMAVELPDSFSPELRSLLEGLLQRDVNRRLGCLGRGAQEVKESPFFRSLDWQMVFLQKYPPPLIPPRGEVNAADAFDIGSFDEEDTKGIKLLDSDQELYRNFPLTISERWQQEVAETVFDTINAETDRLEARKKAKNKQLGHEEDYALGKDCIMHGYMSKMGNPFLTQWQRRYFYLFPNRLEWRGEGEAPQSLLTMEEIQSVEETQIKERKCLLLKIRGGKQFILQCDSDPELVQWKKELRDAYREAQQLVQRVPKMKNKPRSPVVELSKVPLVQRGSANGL
aDG glyco act: activators of alpha-DG glycosylation, primary screen, uHTS, Pro5-aDG cells, AlphaScreen; alpha-DG glycosylation AlphaScreen (IIH6); 0% Pro5, 100% B10-LARGE cell signal; activation, % at 10 µM; hit rate 0.22% among 360,000; AID 624168, 2012;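 active means activation of at least 8% versus controls, or a plate z-score of at least 8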;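 further: Pro5 are CHO cells carrying HIG-tagged alpha-DG that lacks glycosylation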
procasp7 counter: procaspase-7 activators, primary screen, counter-screen for procaspase-3 activator project, biochemical, absorbance, HTS, human. recombinant procaspase-7, Ac-DEVD-pNA absorbance 405 nm; D23A/D198A/D206A triple mutant, cannot self-cleave; scale: DMSO 0, 5 µM enzyme 100. activation, % at 8.5 µM. hit rate 0.093% among 330,000. AID 463210, 2010;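 active means percent activation above the screen-wide mean plus 3 SD, cut at about 25% in these data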
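Assay system: Uncleavable procaspase-7 mutant enzyme; Input: 2 µM procaspase-7 mutant as dispensed; Also added: DEVD-pNA substrate; Medium: Zinc-free HEPES pH 7.4 with 300 mM NaCl, 0.01% Triton X-100; Timing: 1 h compound preincubation, 2 h substrate cleavage, 25 °C; Measured by: Epi-absorbance of released pNA at 405 nm, two timepoints.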
CaV13 FRET inh: Disruptors of the CACNA1D IQ motif to Ca2+-dependent inactivation inhibitor domain association, primary screening, Förster resonance energy transfer in intact living … | HEK cells, CFP/YFP FRET ICDI-IQ, plate reader, 10 min; percent FRET-ratio fall versus neutral wells | inhibition, % at 12.3 µM | hit rate 0.098% among 340,000 | AID 743397;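 active means mean replicate inhibition of at least 30% and at least 1% of replicates passing that level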
proCasp3 act: activators of human procaspase-3 D3A mutant, primary screen, biochemical, absorbance, PC-3 D3A mutant, single concentration. Caspase-3 (Homo sapiens), P42574. recombinant procaspase-3 D3A, Ac-DEVD-pNA absorbance 405 nm. activation, % at 8.5 µM. hit rate 0.11% among 330,000. AID 463141, 2010;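 active means activation above the mean of all tested compounds plus 3 SD, cut at about 21% in these data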
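Compound: 8.5 µM single point, 0.8% DMSO / Material: Autoprocessing-dead procaspase-3 D3A mutant enzyme / Timing: 1 h preincubation plus 2 h reaction at 25 °C / Medium: Zinc-free HEPES/NaCl buffer with 0.01% Triton X-100 at pH 7.4 / Technique: 405 nm absorbance of p-nitroaniline, reads at 0 and 120 min / Repeats: one well per compound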
GRK2 inh confirm: GRK2 aptamer-displacing inhibitors, retest, confirmation, biochemical, cherry pick 1, bead flow cytometry | hit rate 4% among 2,000 | AID 504451, 2011 | shares compounds with GRK2 aptamer HTS | aptamer displacement, % at 10 µM | bead-bound GRK2, FAM-aptamer displacement;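 active means aptamer displacement above 40%, near three times the noise of non-fluorescent compounds, on plates passing quality checks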;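 further: negative values mostly reflect intrinsic compound fluorescence rather than true enhancement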
Aptamer quench SP: quenches fluorescent RNA aptamer, GRK2 hit artifact. Carboxyfluorescein RNA aptamer on beads, flow cytometry quenching; stronger effect = lower value. 2,000 tested, under 10 active. fluorescence response (% of DMSO), % at 10 µM. shares compounds with GRK2 aptamer HTS;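 active means compounds that quench the bead-bound fluorescent RNA probe, cutting fluorescence to under half of the solvent control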;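 further: counterscreen run without GRK2 so only probe quenching by compound is measured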
Numbers stand for hits; ! = a repeat was not active.

What do the screens show for `COc1ccccc1C(=O)NC(=O)COC(=O)C1CC2CCCC(C1)C2=O` (stereo not drawn)?
T cell HTS: inactive; GRK2 aptamer HTS: inactive; aDG glyco act: inactive; CaV13 FRET inh: inactive

What do the screens show for `CC1CN(Cc2cc(=O)oc3cc(O)c(Cl)cc23)CC(C)O1` (stereo not drawn)?
T cell HTS: inactive; GRK2 aptamer HTS: inactive; aDG glyco act: inactive; procasp7 counter: inactive; CaV13 FRET inh: inactive; proCasp3 act: inactive

What do the screens show for `COC1OC(COCc2ccccc2)C2OC(C)(C)OC2C1O` (stereo not drawn)?
CaV13 FRET inh: inactive

What do the screens show for `Cc1ccc(Cn2c(C)c(C(=O)NCc3cccc(C(F)(F)F)c3)sc2=O)cc1`?
aDG glyco act: inactive; CaV13 FRET inh: inactive

Results for Cc1ccc2nc(-c3ccc(NS(=O)(=O)c4c(C)n(C)c(=O)n(C)c4=O)cc3)sc2c1 ?
T cell HTS: inactive; GRK2 aptamer HTS: inactive; aDG glyco act: inactive; procasp7 counter: inactive; CaV13 FRET inh: inactive; proCasp3 act: inactive

Results for Cc1cc(Br)cn2c(Cc3ccccc3C(F)(F)F)c(-c3ccco3)nc12 ?
CaV13 FRET inh: inactive

How did COc1ccc(C(=O)NCC2CCN(C(=O)C(=O)c3cc4ccccc4o3)CC2)c(OC)c1 do in these assays?
CaV13 FRET inh: inactive

What do the screens show for `C=CCOc1cccc(NC(=O)c2ccccc2SC)c1`?
T cell HTS: inactive; GRK2 aptamer HTS: 92.0; aDG glyco act: inactive; procasp7 counter: inactive; CaV13 FRET inh: inactive; proCasp3 act: inactive; GRK2 inh confirm: inactive; Aptamer quench SP: inactive

Results for O=C(O)c1cc(-c2ccco2)nc2ccc(Br)cc12 ?
T cell HTS: inactive; GRK2 aptamer HTS: 55.0!; aDG glyco act: inactive; procasp7 counter: inactive; CaV13 FRET inh: inactive; proCasp3 act: inactive; GRK2 inh confirm: inactive; Aptamer quench SP: inactive

Results for COc1ccc(-c2cc3nc(-c4ccccc4)cc(N4CCN(C(C)=O)CC4)n3n2)cc1 ?
aDG glyco act: inactive; CaV13 FRET inh: inactive

How did O=C(C[n+]1cccc(CO)c1)Nc1nc2ccccc2s1 do in these assays?
T cell HTS: inactive; GRK2 aptamer HTS: 42.0; aDG glyco act: inactive; procasp7 counter: inactive; CaV13 FRET inh: inactive; proCasp3 act: inactive; GRK2 inh confirm: inactive; Aptamer quench SP: inactive

What do the screens show for `CC(OCC(O)CN1CCCCC1CCO)c1ccc(Cl)cc1` (stereo not drawn)?
T cell HTS: inactive; GRK2 aptamer HTS: 75; aDG glyco act: inactive; procasp7 counter: inactive; CaV13 FRET inh: inactive; proCasp3 act: inactive; GRK2 inh confirm: inactive; Aptamer quench SP: inactive

What do the screens show for `Nc1c(C(=O)Nc2ccccc2Cl)nnn1-c1ccc2c(c1)OCCO2`?
T cell HTS: inactive; GRK2 aptamer HTS: inactive; aDG glyco act: inactive; procasp7 counter: inactive; CaV13 FRET inh: inactive; proCasp3 act: inactive

What do the screens show for `Cc1c(C)c2cccnc2c2ncccc12`?
T cell HTS: inactive; GRK2 aptamer HTS: inactive; aDG glyco act: inactive; procasp7 counter: inactive; proCasp3 act: inactive

Results for Cc1ccc(C2CC(=O)Nc3cc4c(cc32)OCCO4)s1 (stereo not drawn) ?
T cell HTS: inactive; GRK2 aptamer HTS: inactive; aDG glyco act: inactive; procasp7 counter: inactive; CaV13 FRET inh: inactive; proCasp3 act: inactive; GRK2 inh confirm: inactive; Aptamer quench SP: inactive

How did Cc1cc2c(c(=O)o1)[C@@]1(C(=O)N(C)c3ccccc31)C1=C(CC3(CCCCC3)OC1=O)O2 do in these assays?
CaV13 FRET inh: inactive

Results for Cc1ccccc1C1c2[nH]c3ccccc3c2C[C@H]2C(=O)N(C3CCN(Cc4ccccc4)CC3)CC(=O)N12 (stereo partly drawn) ?
T cell HTS: inactive; GRK2 aptamer HTS: inactive; aDG glyco act: inactive; procasp7 counter: inactive; CaV13 FRET inh: inactive; proCasp3 act: inactive; GRK2 inh confirm: inactive; Aptamer quench SP: inactive

What do the screens show for `Cc1cc(=O)n2nc(N3CCCC(C(=O)NCc4ccccc4C)C3)sc2n1` (stereo not drawn)?
T cell HTS: inactive; GRK2 aptamer HTS: inactive; aDG glyco act: inactive; procasp7 counter: inactive; CaV13 FRET inh: inactive; proCasp3 act: inactive; GRK2 inh confirm: inactive; Aptamer quench SP: inactive

Results for Nc1[nH]c(C(=O)c2ccccc2)c(-c2cccc(C(F)(F)F)c2)c1C(=O)NCCc1c[nH]c2ccccc12 ?
CaV13 FRET inh: inactive

Results for O=c1[nH]c(Cc2cccc(C(F)(F)F)c2)nc2ccccc12 ?
T cell HTS: inactive; GRK2 aptamer HTS: inactive; aDG glyco act: inactive; procasp7 counter: inactive; CaV13 FRET inh: inactive; proCasp3 act: inactive; GRK2 inh confirm: inactive; Aptamer quench SP: inactive

How did O=C(OCc1ccccc1)N1CCC2CC1c1ccc(Cl)cc12 (stereo not drawn) do in these assays?
aDG glyco act: inactive; CaV13 FRET inh: inactive
